Reference: EPA's CvTdb concentration-time database

Columns and labels:
[1] = tested on: Rat; assay: concentration in plasma after dosing
[2] = tested on: Rat; assay: concentration in plasma after dosing; details: dosed: Isoeugenol, 17 mg/kg, oral, Female, F344/N
[3] = tested on: Rat; assay: concentration in plasma after dosing; details: dosed: Isoeugenol, 17 mg/kg, oral, Female, F344/N; remark: listed apart in the source
[4] = tested on: Rat; assay: concentration in plasma after dosing; details: dosed: Isoeugenol, 17 mg/kg, oral, Female, F344/N; remark: listed apart in the source
[5] = tested on: Rat; assay: concentration in plasma after dosing; details: dosed: Isoeugenol, 17 mg/kg, oral, Male, F344/N
[6] = tested on: Rat; assay: concentration in plasma after dosing; details: dosed: Isoeugenol, 70 mg/kg, oral, Male, F344/N
[7] = tested on: Rat; assay: concentration in plasma after dosing; details: dosed: Isoeugenol, 17 mg/kg, oral, Male, F344/N; remark: listed apart in the source
[8] = tested on: Rat; assay: concentration in plasma after dosing; details: dosed: Tetralin, 2 mg/kg, iv, Male, F344
[9] = tested on: Rat; assay: concentration in plasma after dosing; details: 2 h; dosed: Tetralin; 20 mg/kg; iv; Female; Harlan Sprague Dawley
[10] = tested on: Rat; assay: concentration in plasma after dosing; details: dosed: Tetralin, 20 mg/kg, iv, Female, Harlan Sprague Dawley
[11] = tested on: Rat; assay: concentration in plasma after dosing; details: dosed: Tetralin, 2 mg/kg, iv, Male, F344; remark: listed apart in the source
[12] = tested on: Rat; assay: concentration in plasma after dosing; details: 4 h; dosed: Tetralin; 20 mg/kg; iv; Male; F344
[13] = tested on: Rat; assay: concentration in plasma after dosing; details: dosed: Tetralin, 20 mg/kg, iv, Female, Harlan Sprague Dawley; remark: listed apart in the source
[14] = tested on: Rat; assay: concentration in plasma after dosing; details: dosed: Tetralin, 2 mg/kg, iv, Male, Harlan Sprague Dawley
[15] = tested on: rat; assay: concentration in blood after dosing; details: male
[16] = tested on: human; assay: concentration in blood after dosing; negative times count back from the end of exposure; details: dosed: methylethylketone, 400 ppm, inhalation, duration: 4 hr, male
Method in brief: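 Points were largely digitised from plot screenshots with WebPlotDigitizer or otherwise copied from tables, and they remain in the units each source reported. They come from published in vivo toxicokinetic studies and two structured collections. Sampling and analytical methods follow each source and were often not reported.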

C/C=C/c1ccc(O)c(OC)c1 [Isoeugenol]
concentration in plasma [ng/mL], [1], dosed: Isoeugenol, oral, F344/N
Details	Female	Male
0.5 h, 17 mg/kg	155	87.8
0.5 h, 70 mg/kg	–	312
0.75 h, 17 mg/kg	73.5	73
1 h, 17 mg/kg	57.7	34.4
1.5 h, 17 mg/kg	–	26.5
1.5 h, 70 mg/kg	–	118
2 h, 17 mg/kg	27.7	–
2 min, 17 mg/kg	48.3	53.9
2 min, 70 mg/kg	–	1160
3 h, 17 mg/kg	48.1	–
3 h, 70 mg/kg	–	216
4 h, 17 mg/kg	35.3	37.5
5 h, 17 mg/kg	50.1	–
5 h, 70 mg/kg	–	199
5 min, 17 mg/kg	346	141
5 min, 70 mg/kg	–	683
6 h, 17 mg/kg	32.7	27.6
6 h, 70 mg/kg	–	150
8 h, 17 mg/kg	38.5	–
8 h, 70 mg/kg	–	362
10 min, 17 mg/kg	161	148
10 min, 70 mg/kg	–	499
20 min, 17 mg/kg	358	86.1
20 min, 70 mg/kg	–	672

Details	concentration in plasma [ng/mL]
[2], 1.5 h	52.9
[2], 5 min	355
[3], 0.75 h	52.2
[3], 3 h	16.3
[4], 1 h	22.7
[4], 3 h	29.5
[5], 1.5 h	34.3
[5], 2 min	38.3
[6], 5 h	66.8
[6], 10 min	353
[7], 0.5 h	95.4
[7], 2 h	30.2

c1ccc2c(c1)CCCC2 [Tetralin]
Details	concentration in plasma [µg/g]
[8], 4 h	0.00972
[8], 308 s	1.77
[10], 4 h	0.216
[10], 5 min	22.1
[11], 0.75 h	0.134
[11], 12 h	0.00182
[13], 4 h	0.204
[13], 5 min	20.3
[14], 0.2533 h	0.362
[14], 6 h	0.00512

concentration in plasma [µg/g], [1], dosed: Tetralin, iv
Details	F344	Harlan Sprague Dawley
0.25 h, 20 mg/kg, Female	–	9.76
0.2517 h, 2 mg/kg, Male	0.888	–
0.2533 h, 2 mg/kg, Male	–	0.449
0.5033 h, 20 mg/kg, Female	–	2.55
0.505 h, 2 mg/kg, Male	–	0.207
0.5067 h, 2 mg/kg, Male	0.254	–
0.75 h, 2 mg/kg, Male	0.107	0.0681
0.75 h, 20 mg/kg, Female	–	2.11
1 h, 2 mg/kg, Male	0.11	0.0492
1 h, 20 mg/kg, Female	–	2.1
2 h, 2 mg/kg, Male	0.0262	0.0157
2 h, 20 mg/kg, Female	–	0.596
4 h, 2 mg/kg, Male	0.0114	0.0103
4 h, 20 mg/kg, Female	–	0.2
4 h, 20 mg/kg, Male	0.158	–
6 h, 2 mg/kg, Male	0.00667	0.00504
6.017 h, 20 mg/kg, Female	–	0.105
8 h, 2 mg/kg, Male	0.00488	0.00316
8 h, 20 mg/kg, Female	–	0.0424
12 h, 2 mg/kg, Male	0.00332	0.00151
12 h, 20 mg/kg, Female	–	0.0371
24 h, 2 mg/kg, Male	0.00081	–
24 h, 20 mg/kg, Female	–	0.00866
301 s, 20 mg/kg, Male	21	–
303 s, 20 mg/kg, Female	–	23.1
307 s, 2 mg/kg, Male	–	1.68
322 s, 2 mg/kg, Male	1.64	–

Details	concentration in plasma [µg/g]
[9]	0.628
[12]	0.15

[3H][3H] [[3]H]
[15], dosed: benzo[a]pyrene, Sprague Dawley
Details	concentration in blood [nM]
0 h, 1.70 nmol, iv	37.2
0 h, 3.20 nmol, oral	0.288
0 h, 4 nmol, oral	0.112
0.1116 h, 1.70 nmol, iv	12
0.1125 h, 1.70 nmol, iv	18.1
0.1153 h, 1.70 nmol, iv	8.27
0.1252 h, 1.70 nmol, iv	3.03
0.1473 h, 1.70 nmol, iv	12.7
0.1638 h, 4 nmol, oral	0.0356
0.1807 h, 4 nmol, oral	0.233
0.182 h, 1.70 nmol, iv	8.84
0.2047 h, 3.20 nmol, oral	0.443
0.3049 h, 1.70 nmol, iv	3.66
0.3458 h, 1.70 nmol, iv	3.2
0.4131 h, 3.20 nmol, oral	0.622
0.4184 h, 4 nmol, oral	0.364
0.4356 h, 4 nmol, oral	0.0332
0.443 h, 3.20 nmol, oral	0.188
0.6282 h, 4 nmol, oral	0.444
0.6407 h, 1.70 nmol, iv	2.67
0.6517 h, 3.20 nmol, oral	0.22
0.6678 h, 4 nmol, oral	0.0641
0.6836 h, 3.20 nmol, oral	0.741
0.6859 h, 1.70 nmol, iv	1.6
0.8687 h, 4 nmol, oral	0.516
0.9146 h, 1.70 nmol, iv	2.27
0.9355 h, 1.70 nmol, iv	0.81
0.9369 h, 4 nmol, oral	0.0732
0.9512 h, 3.20 nmol, oral	0.245
0.9543 h, 3.20 nmol, oral	0.873
1.04 h, 3.20 nmol, oral	0.279
1.135 h, 3.20 nmol, oral	0.947
1.371 h, 1.70 nmol, iv	1.8
1.4 h, 3.20 nmol, oral	0.297
1.416 h, 1.70 nmol, iv	0.882
1.435 h, 3.20 nmol, oral	1.17
1.639 h, 3.20 nmol, oral	0.347
1.858 h, 1.70 nmol, iv	1.32
1.88 h, 1.70 nmol, iv	0.331
1.886 h, 4 nmol, oral	0.208
1.95 h, 3.20 nmol, oral	1.17
2.33 h, 3.20 nmol, oral	0.383
2.464 h, 3.20 nmol, oral	1.19
2.498 h, 4 nmol, oral	0.817
3.067 h, 3.20 nmol, oral	1.37
3.756 h, 3.20 nmol, oral	0.16
3.763 h, 4 nmol, oral	0.0925
3.824 h, 1.70 nmol, iv	1.31
3.841 h, 1.70 nmol, iv	0.238
4.13 h, 4 nmol, oral	0.9
4.75 h, 3.20 nmol, oral	0.144
4.761 h, 3.20 nmol, oral	1.39
5.695 h, 4 nmol, oral	0.059
5.72 h, 3.20 nmol, oral	0.0876
5.758 h, 3.20 nmol, oral	1.58
5.767 h, 1.70 nmol, iv	0.231
5.852 h, 1.70 nmol, iv	1.2
7.678 h, 3.20 nmol, oral	0.0754
7.696 h, 3.20 nmol, oral	1.38
8.636 h, 1.70 nmol, iv	1.06
8.719 h, 1.70 nmol, iv	0.195
9.661 h, 3.20 nmol, oral	1.58
9.666 h, 3.20 nmol, oral	0.0665
11.66 h, 4 nmol, oral	0.971
11.69 h, 3.20 nmol, oral	1.46
11.71 h, 3.20 nmol, oral	0.0645
11.72 h, 4 nmol, oral	0.0461
12.06 h, 1.70 nmol, iv	0.983
23.76 h, 4 nmol, oral	0.0211
23.79 h, 3.20 nmol, oral	0.0341
23.82 h, 3.20 nmol, oral	1.25
23.82 h, 4 nmol, oral	0.858
28.68 h, 1.70 nmol, iv	0.0889
29.09 h, 1.70 nmol, iv	0.82
31.89 h, 3.20 nmol, oral	0.0299
153 s, 1.70 nmol, iv	38.5
172 s, 1.70 nmol, iv	16.8
225 s, 4 nmol, oral	0.176
238 s, 3.20 nmol, oral	0.0632
265 s, 1.70 nmol, iv	26.5
278 s, 1.70 nmol, iv	26.9
297 s, 3.20 nmol, oral	0.492
321 s, 3.20 nmol, oral	0.107
331 s, 4 nmol, oral	0.194

CCC(C)=O [methylethylketone]
[16]
Details	concentration in blood [nM]
0.1276 h	272000
0.2874 h	258000
0.4715 h	227000
0.9608 h	208000
1.479 h	139000
1.973 h	122000
2.966 h	102000
4.323 h	54900
4.977 h	22400
5.98 h	16200
6.983 h	7110

[16], during exposure
Details	concentration in blood [nM]
-64 s	309000
-3.826 h	72500
-3.661 h	84600
-3.486 h	115000
-2.992 h	143000
-2.503 h	181000
-1.994 h	218000
-1.011 h	276000

C=Cc1ccccc1 [styrene]
[15], dosed: styrene, 3000 ppm, dermal, duration: 4 hr, F344
Details	concentration in blood [ng/mL]
0.5 h	1480
1 h	2090
2 h	4160
3 h	6070
4 h	7610
